Experimental data from ChEMBL document CHEMBL3526062, “Role of human UDP-glucuronosyltransferases in the biotransformation of the triazoloacridinone and imidazoacridinone antitumor agents C-1305 and C-1311: highly selective substrates for UGT1A10” (Drug Metab Dispos, 2012).

Experiments:
Format in all cases: ADME
[1] = target: T1, UDP-glucuronosyltransferase 1A7 (Homo sapiens, UniProt Q9HAW7); experiment: Drug metabolism assessed as human recombinant UGT1A7-mediated compound formation treated with C-1305 for 60 mins by ESI-MS/UV-vis spectroscopy in presence of 3 mM UDP-GlcUA; details: recombinant enzyme, 1 h
T1 sequence (Q9HAW7 whole entry): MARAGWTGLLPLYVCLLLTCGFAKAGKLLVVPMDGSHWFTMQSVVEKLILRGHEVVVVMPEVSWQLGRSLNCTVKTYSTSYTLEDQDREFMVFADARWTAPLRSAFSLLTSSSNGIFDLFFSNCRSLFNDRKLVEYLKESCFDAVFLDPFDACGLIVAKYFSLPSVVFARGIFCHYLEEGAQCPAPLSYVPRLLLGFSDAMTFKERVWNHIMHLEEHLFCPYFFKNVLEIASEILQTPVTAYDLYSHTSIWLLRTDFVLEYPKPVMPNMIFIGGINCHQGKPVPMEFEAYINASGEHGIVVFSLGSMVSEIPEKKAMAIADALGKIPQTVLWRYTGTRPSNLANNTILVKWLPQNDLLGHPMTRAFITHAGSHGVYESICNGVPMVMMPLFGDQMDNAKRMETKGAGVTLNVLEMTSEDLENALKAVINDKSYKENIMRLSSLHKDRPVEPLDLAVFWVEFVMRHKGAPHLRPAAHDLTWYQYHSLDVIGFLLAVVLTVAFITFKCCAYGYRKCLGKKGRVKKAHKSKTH
Summary of the method: (§1)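 His-tagged recombinant human UGT expressed in baculovirus-infected insect cells, levels normalized by anti-His Western blot; 5 μg membrane protein incubated 60 min at 37°C in […] pH 7.4, 5 mM MgCl2, 5 mM saccharolactone, 2% DMSO, substrate 100 or 200 μM; started with UDP-GlcUA; ethanol stop, centrifuged; supernatant by reversed-phase HPLC-UV/ESI-MS; glucuronide confirmed by β-glucuronidase hydrolysis; triplicate.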

[2] = target: T2, UDP-glucuronosyltransferase 1A9 (Homo sapiens, UniProt O60656); experiment: Activity of human recombinant UGT1A9 expressed in baculovirus-infected Sf9 cells assessed as enzyme-mediated glucuronidation per mg protein at 300 uM after 60 mins by Michaelis-Menten equation in presence of 3 mM UDP-GlcUA; details: sf9, 1 h
T2 sequence (O60656 whole entry): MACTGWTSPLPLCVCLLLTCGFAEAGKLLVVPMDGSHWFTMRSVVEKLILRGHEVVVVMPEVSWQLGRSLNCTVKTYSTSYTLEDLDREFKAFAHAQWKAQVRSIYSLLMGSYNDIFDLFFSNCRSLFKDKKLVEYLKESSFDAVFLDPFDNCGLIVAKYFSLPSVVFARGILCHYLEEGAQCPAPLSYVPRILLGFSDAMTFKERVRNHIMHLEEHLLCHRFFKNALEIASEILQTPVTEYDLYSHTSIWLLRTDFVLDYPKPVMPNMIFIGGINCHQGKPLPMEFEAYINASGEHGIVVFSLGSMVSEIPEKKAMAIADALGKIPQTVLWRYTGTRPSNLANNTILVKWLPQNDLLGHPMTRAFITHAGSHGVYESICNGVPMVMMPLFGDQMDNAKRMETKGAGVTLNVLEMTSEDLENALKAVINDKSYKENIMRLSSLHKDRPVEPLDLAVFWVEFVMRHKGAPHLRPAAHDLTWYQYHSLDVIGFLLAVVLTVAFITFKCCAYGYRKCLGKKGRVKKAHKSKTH

[3] = target: T2, UDP-glucuronosyltransferase 1A9; experiment: Drug metabolism assessed as human recombinant UGT1A9-mediated compound formation treated with C-1305 for 60 mins by ESI-MS/UV-vis spectroscopy in presence of 3 mM UDP-GlcUA; details: recombinant enzyme, 1 h
Summary of the method: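 Recombinant human UGT1A1 or UGT1A9 (5 μg protein), or single-donor human liver or intestinal microsomes (20 μg), incubated in Tris-HCl pH 7.4 with 5 mM MgCl2, 5 mM saccharolactone, 2% DMSO and 100 or 200 μM substrate. Started with UDP-GlcUA, 60 min at 37°C, in triplicate. Product identified by HPLC with positive-ion ESI-MS and UV/Vis spectra, and confirmed by β-glucuronidase hydrolysis.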

[4] = target: T3, UDP-glucuronosyltransferase 1A10 (Homo sapiens, UniProt Q9HAW8); experiment: Drug metabolism assessed as human recombinant UGT1A10-mediated compound formation treated with C-1305 for 60 mins by ESI-MS/UV-vis spectroscopy in presence of 3 mM UDP-GlcUA; details: recombinant enzyme, 1 h; summary of the method: as §1
T3 sequence (Q9HAW8 whole entry): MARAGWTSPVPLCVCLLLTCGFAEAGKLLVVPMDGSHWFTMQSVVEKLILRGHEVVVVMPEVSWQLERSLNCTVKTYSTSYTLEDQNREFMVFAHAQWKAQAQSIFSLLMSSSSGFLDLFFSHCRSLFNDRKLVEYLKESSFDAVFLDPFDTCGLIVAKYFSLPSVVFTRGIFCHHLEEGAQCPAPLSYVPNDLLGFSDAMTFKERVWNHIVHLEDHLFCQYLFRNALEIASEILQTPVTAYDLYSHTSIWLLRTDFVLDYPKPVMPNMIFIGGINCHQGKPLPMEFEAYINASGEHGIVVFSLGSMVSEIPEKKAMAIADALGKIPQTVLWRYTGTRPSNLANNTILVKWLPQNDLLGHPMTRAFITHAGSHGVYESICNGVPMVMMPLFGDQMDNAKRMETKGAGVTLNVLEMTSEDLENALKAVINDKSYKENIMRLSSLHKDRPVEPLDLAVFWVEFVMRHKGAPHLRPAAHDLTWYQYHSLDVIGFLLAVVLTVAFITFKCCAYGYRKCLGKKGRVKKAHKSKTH

[5] = target: T4, UDP-glucuronosyltransferase 1A1 (Homo sapiens, UniProt P22309); experiment: Drug metabolism assessed as human recombinant UGT1A1-mediated compound formation treated with C-1311 for 60 mins by ESI-MS/UV-vis spectroscopy in presence of 3 mM UDP-GlcUA; details: recombinant enzyme, 1 h
T4 sequence (P22309 whole entry): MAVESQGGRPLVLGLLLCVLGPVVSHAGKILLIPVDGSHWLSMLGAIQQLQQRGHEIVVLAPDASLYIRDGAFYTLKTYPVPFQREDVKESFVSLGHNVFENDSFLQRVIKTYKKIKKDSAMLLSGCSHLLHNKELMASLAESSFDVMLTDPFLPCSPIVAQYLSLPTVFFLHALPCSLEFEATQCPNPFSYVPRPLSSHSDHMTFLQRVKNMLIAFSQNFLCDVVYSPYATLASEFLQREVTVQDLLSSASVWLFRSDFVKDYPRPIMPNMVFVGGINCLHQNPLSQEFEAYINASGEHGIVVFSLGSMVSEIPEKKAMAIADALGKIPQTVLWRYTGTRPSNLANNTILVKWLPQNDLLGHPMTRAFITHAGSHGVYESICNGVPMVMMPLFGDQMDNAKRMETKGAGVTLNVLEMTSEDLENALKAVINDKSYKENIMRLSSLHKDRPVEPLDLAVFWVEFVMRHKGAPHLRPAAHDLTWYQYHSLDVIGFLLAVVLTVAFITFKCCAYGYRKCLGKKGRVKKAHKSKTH

[6] = target: T1, UDP-glucuronosyltransferase 1A7; experiment: Drug metabolism assessed as human recombinant UGT1A7-mediated compound formation treated with C-1311 for 60 mins by ESI-MS/UV-vis spectroscopy in presence of 3 mM UDP-GlcUA; details: recombinant enzyme, 1 h

| Drug metabolism [1] | Drug metabolism [2] [nmol/min/mg] | Drug metabolism [3] | Drug metabolism [4] | Structure (SMILES) | Drug metabolism [5] | Drug metabolism [6] |
| --- | --- | --- | --- | --- | --- | --- |
| metabolite_detected | 0.15 | metabolite_detected | metabolite_detected | CN(C)CCCNc1ccc2nnn3c4ccc(O)cc4c(=O)c1c23 | – | – |
| – | – | – | – | CCN(CC)CCNc1ccc2ncn3c4ccc(O)cc4c(=O)c1c23 [C-1311] | metabolite_detected | metabolite_detected |
